# TRPC6 inh = blocks the mouse TRPC6 cation channel | 310,000 tested, 1.1% active | B-score at 10 µM | HEK293-TRPC6, membrane potential dye, ACh-evoked depolarization; stronger effect = lower value;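 active means B-score under library mean minus 3 SD, initial fluorescence not abnormally high, positive integrated signal ratio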;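 further: B-score derived from integrated fluorescence ratio over the kinetic read; more negative B-score means stronger inhibition of depolarization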
# Target sequence (Q61143 whole entry, looked up): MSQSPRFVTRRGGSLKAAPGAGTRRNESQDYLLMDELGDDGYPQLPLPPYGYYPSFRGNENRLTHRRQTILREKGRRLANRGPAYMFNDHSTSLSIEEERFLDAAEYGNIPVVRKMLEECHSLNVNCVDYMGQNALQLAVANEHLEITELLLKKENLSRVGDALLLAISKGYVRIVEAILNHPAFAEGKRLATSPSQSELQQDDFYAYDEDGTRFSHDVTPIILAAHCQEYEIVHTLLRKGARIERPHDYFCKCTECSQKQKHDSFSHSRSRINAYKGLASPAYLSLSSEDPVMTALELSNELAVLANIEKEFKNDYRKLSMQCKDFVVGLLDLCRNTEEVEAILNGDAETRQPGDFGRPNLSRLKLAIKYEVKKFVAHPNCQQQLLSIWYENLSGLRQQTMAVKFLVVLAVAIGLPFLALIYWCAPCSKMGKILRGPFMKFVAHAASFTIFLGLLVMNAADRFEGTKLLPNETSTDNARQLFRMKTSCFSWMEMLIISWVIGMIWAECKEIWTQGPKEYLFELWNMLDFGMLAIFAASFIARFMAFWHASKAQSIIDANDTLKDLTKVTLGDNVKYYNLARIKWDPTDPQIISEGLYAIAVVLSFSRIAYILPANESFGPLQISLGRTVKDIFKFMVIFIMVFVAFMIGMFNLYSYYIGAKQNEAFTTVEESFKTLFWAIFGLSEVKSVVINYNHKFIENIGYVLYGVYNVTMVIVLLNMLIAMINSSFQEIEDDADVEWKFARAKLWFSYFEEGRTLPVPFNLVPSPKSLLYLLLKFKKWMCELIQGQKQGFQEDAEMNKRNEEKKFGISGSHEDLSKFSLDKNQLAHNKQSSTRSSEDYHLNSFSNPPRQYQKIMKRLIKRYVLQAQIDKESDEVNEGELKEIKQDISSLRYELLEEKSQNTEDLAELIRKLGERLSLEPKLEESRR
# TRPC4 block = inhibitors of mouse TRPC4 channel; Q9QUQ5; HEK293 TRPC4beta/mu-opioid, DAMGO-evoked Fluo4 calcium flux; stronger effect = lower value; B-score at 10 µM; 300,000 tested, 0.39% active; AID 2247;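 active means B-score over 3 SD under the library average, no early fluorescence shift, positive overall ratio signal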
#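 Assay system – HEK293 line stably carrying TRPC4beta and mu-opioid receptor · Doses – single dose · Detection – Fluo4 calcium-dye fluorescence, kinetic read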
# TRPC6 act = activators of mouse TRPC6 channel; Q61143; 310,000 tested, 0.13% active; B-score at 10 µM; HEK293-TRPC6 membrane potential dye fluorescence; stronger effect = higher value;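 active means B-score of the integrated fluorescence ratio above library mean plus 3 SD, and starting fluorescence ratio within library mean plus 5 SD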;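 further: higher score means more depolarization so channel activation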
# TRPC4 agonist = TRPC4 (mouse) channel activation; Q9QUQ5; HEK293 TRPC4beta/mu-opioid, Fluo4 calcium fluorescence; stronger effect = higher value; B-score at 10 µM; 310,000 tested, 0.49% active;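 active means B-score above 5 SD of library B-scores, and initial fluorescence ratio not above library mean plus 5 SD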;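 further: positive B-score marks a calcium rise read as TRPC4 activation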
#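 Material: TRPC4beta and mu-opioid receptor HEK293 stable cells | Incubation: 45 min room-temperature Fluo4 loading, 110 s read | Detection: Kinetic Fluo4 calcium fluorescence | Measure: Integrated baseline-normalised fluorescence ratio, converted to per-well B score | Benchmarks: Low control buffer alone, high control maximal DAMGO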
# TRPC4 PAM = allosteric potentiators of mouse TRPC4 channel; Q9QUQ5; HEK293 TRPC4beta/mu-opioid, DAMGO EC20, Fluo-4 Ca2+ flux; stronger effect = higher value; B-score at 10 µM; 310,000 tested, 0.42% active;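 active means B-score of calcium response area above 5 SD of library B-scores, with initial fluorescence ratio within 5 SD of library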
# TRPC4 spec 2 = second check of whether TRPC6 inhibitors also affect mouse TRPC4; inhibition, % at 10 µM; 920 tested, 42% active; AID 2776; HEK293 TRPC4/MOR, membrane potential dye fluorescence; channel activated by saturating DAMGO dose; shares compounds with TRPC6 inh;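 active means compounds whose fluorescence signal differed from control wells by over 3 SD, either direction, in both duplicate plates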
# TRPC4 spec = mouse TRPC4 off-target activity of TRPC6 inhibitors. shares compounds with TRPC6 inh. HEK293 TRPC4/mu-opioid, membrane potential fluorescence. activity change, negative = inhibition, % at 10 µM. 920 tested, 61% active. AID 2777;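 active means rise or fall in signal beyond 3 SD of buffer-only wells in both replicate plates, either sign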;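 further: integrated kinetic ratio of fluorescence range over baseline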
# HEK293 MPD ctr 2-1 = parental HEK293 nonspecific activity of TRPC6 inhibitors, second screen. shares compounds with TRPC6 inh. parental HEK293 membrane potential dye fluorescence; maximal acetylcholine challenge after compound addition. signal change vs control, % at 10 µM. 920 tested, 31% active;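 active means membrane potential signal moving either way by over 3 SD of the maximum-effect control, in both duplicate plates, meaning non-specific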
# HEK293 MPD ctr-1 = counter-screen for TRPC6 inhibitors: effect in parental HEK293 cells; parental HEK293 membrane potential dye fluorescence; 920 tested, 60% active; shares compounds with TRPC6 inh; membrane potential signal change, % at 10 µM;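 active means membrane potential signal shifting up or down by more than 3 SD of buffer-only wells, on both duplicate plates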
# HEK293 MPD ctr-2 = counter-screen for TRPC6 modulators: effect in parental HEK293 cells; 2,400 tested, 51% active; membrane potential signal change, % at 10 µM; shares compounds with TRPC6 inh; membrane potential dye fluorescence; AID 488924;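 active means membrane potential signal moves up or down beyond 5 SD from buffer-only wells, on both duplicate plates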
# HEK293 MPD ctr 2-2 = second counter-screen for TRPC6 modulators: effect in parental HEK293 cells; 2,400 tested, 14% active; inhibition, % at 10 µM; membrane potential dye fluorescence; after compound, maximal acetylcholine stimulation; shares compounds with TRPC6 inh;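 active means membrane potential signal drops by more than 5 SD from the mean control signal, in both duplicate plates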
# TRPC4/MOR mod = mouse TRPC4 off-target activity of TRPC6 modulators; shares compounds with TRPC6 inh; percent change from control (negative = decrease, positive = increase), % at 10 µM; 2,400 tested, 69% active; HEK293 TRPC4/mu-opioid, membrane potential fluorescence;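 active means membrane potential signal moved up or down beyond 5 SD of buffer control wells, in both duplicate plates, actives on both sides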
# TRPC4 ctr inh 2 = mouse TRPC4 off-target activity of TRPC6 modulators, second screen | shares compounds with TRPC6 inh | inhibition, % at 10 µM | HEK293 TRPC4/mu-opioid, membrane potential dye fluorescence; stimulated with maximal-effect DAMGO | 2,400 tested, 55% active;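 active means drop in membrane potential signal beyond 5 SD of the control wells in both duplicate plates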;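 further: TRPC4 counter screen for TRPC6 hits run under conditions tuned for TRPC6 not TRPC4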
# TRPC6 inh conf = mouse TRPC6 inhibitor confirmation; shares compounds with TRPC6 inh; HEK293-TRPC6, membrane potential dye, ACh-evoked depolarization; inhibition, % at 10 µM; 3,300 tested, 43% active;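 active means fluorescence ratio falls more than 5 SD below the full-stimulation control mean, in both duplicate runs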;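 further: integrated fluorescence ratio of peak minus minimum over baseline after agonist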
# TRPC6 act conf = mouse TRPC6 activator confirmation. shares compounds with TRPC6 inh. HEK293-TRPC6 membrane potential dye fluorescence, FDSS. activation, % at 10 µM. 2,800 tested, 11% active. AID 488961;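 active means ratio signal rise beyond 5 SD above unstimulated control wells' mean, seen in both duplicate runs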
# Hits are given with their value; . = inactive; / = no result shown. The list is not random: actives were taken first. Their share in the collection is about 2.3%.
SMILES,TRPC6 inh,TRPC4 block,TRPC6 act,TRPC4 agonist,TRPC4 PAM,HEK293 MPD ctr-2,HEK293 MPD ctr 2-2,TRPC4/MOR mod,TRPC4 ctr inh 2,TRPC6 inh conf,TRPC6 act conf,others
COc1ccc(-c2nc(CSCC(=O)NC3CC3)c(C)o2)cc1OC,.,.,.,.,.,/,/,/,/,/,/,
O=C1Nc2ccccc2C12OCCS2 (stereo unspecified),.,.,.,.,.,/,/,/,/,/,/,
CCOC(=O)CN1N=C(/C=C/c2ccccc2)CCC1=O,.,.,.,.,.,/,/,/,/,/,/,
Cc1ccc2nc(CSc3nnc(-c4ccco4)o3)cc(=O)n2c1,-5.3,.,.,.,.,.,.,.,.,.,/,
Cc1ccc(Cl)cc1N1CCN(C(=O)c2ccc(NS(=O)(=O)c3c(C)noc3C)cc2)CC1,-6.15,.,.,.,.,.,.,.,.,70.0%,/,
Cc1ccc(CCNC(=O)C2CCCN(S(=O)(=O)c3cccc4nsnc34)C2)cc1 (stereo unspecified),-6,.,.,.,.,.,.,.,.,.,.,
O=C(CCCN1CCC(c2ccccc2)C1)c1ccc2c(c1)OCCO2 (stereo unspecified),-6.5,.,.,.,.,112%,.,.,77%,68%,/,
COc1ccc(C(=O)NC(=S)Nc2ccc(CN3CCCCC3)cc2)cc1Cl,.,.,.,.,.,/,/,/,/,/,/,
CC1CCCN(CCCNC(=O)c2ccc3c(c2)N(Cc2ccc(F)cc2)C(=O)c2ccccc2S3=O)C1 (stereo unspecified),-5.06,.,.,55,.,.,.,.,77.0%,57.0%,.,
Cc1ccc(-n2nc3c(c2NC(=O)c2c(-c4ccccc4Cl)noc2C)CS(=O)(=O)C3)c(C)c1,-5.47,.,.,.,.,100.0%,.,24.0%,.,.,/,
O=C(Nc1ccncc1)C1CCN(S(=O)(=O)c2ccc(Cl)cc2)CC1,.,.,.,.,.,/,/,/,/,/,/,
COc1ccc(-n2nc3c(c2NC(=O)c2c(F)cccc2Cl)CS(=O)C3)cc1 (stereo unspecified),.,.,.,.,.,/,/,/,/,/,/,
CC1=NN(C(N)=S)C(=O)C1N=Nc1cccc([N+](=O)[O-])c1 (stereo unspecified),-5.3,.,.,.,.,.,.,.,.,.,.,
CCC1=Nc2cc(C(=O)NCCCN3CCN(C)CC3)ccc2Sc2ccccc21,.,.,.,.,.,/,/,/,/,/,/,
CCC1CCCCN1CCn1c(=S)[nH]c2cc(OC)c(OC)cc2c1=O (stereo unspecified),-6.3,.,.,.,.,.,.,10%,28%,.,.,
COc1ccc(Cc2nnc(NC(=O)c3ccccc3C)s2)cc1,.,.,.,.,.,/,/,/,/,/,/,
CC1CCN(CCc2nc3cc(NS(=O)(=O)c4ccccc4)ccc3n2C)CC1,.,.,.,.,.,/,/,/,/,/,/,
COc1ccc2c(c1)C=C([C@@H]1C[C@H]3CN(c4ccccc4)C(=O)[C@]34CCCN14)CO2,.,.,.,.,.,/,/,/,/,/,/,
COc1ccc(-c2cc3nc(C)cc(NCCO)n3n2)cc1,-8.97,.,.,.,.,-300.0%,.,-48.5%,49.0%,71.5%,.,
Cn1c(SCC(=O)N2CCOCC2)nc2sc3c(c2c1=O)CCCC3,-8.78,.,.,.,.,/,/,/,/,.,.,TRPC4 spec 2=.;TRPC4 spec=.;HEK293 MPD ctr 2-1=.;HEK293 MPD ctr-1=.
COc1ccccc1NC(=O)Nc1ccc2c(c1)CCC2,-5.02,.,.,.,.,.,.,.,.,.,.,
CCCn1c(NCc2c[nH]c3ccccc23)nc2ccccc21,-8.52,.,.,.,.,/,/,/,/,.,.,TRPC4 spec 2=25.0%;TRPC4 spec=-15.5%;HEK293 MPD ctr 2-1=.;HEK293 MPD ctr-1=-209.0%
C/C(=N/NC(=S)Nc1cccc(C)c1)c1cccc([N+](=O)[O-])c1,-5.3,.,.,.,.,.,.,.,30%,.,.,
CC(C)C(=O)Nc1c2c(nn1-c1ccc([N+](=O)[O-])cc1)CS(=O)(=O)C2,.,.,.,.,.,/,/,/,/,/,/,
COc1cc(OC)c2ccc(=O)oc2c1C(CCN1CCCC(C)C1)c1ccc(N(C)C)cc1 (stereo unspecified),-5.72,.,.,.,.,-112.5%,.,-26.0%,70.0%,49.0%,.,
SMILES,TRPC6 inh,TRPC4 block,TRPC6 act,TRPC4 agonist,TRPC4 PAM,HEK293 MPD ctr-2,HEK293 MPD ctr 2-2,TRPC4/MOR mod,TRPC4 ctr inh 2,TRPC6 inh conf,TRPC6 act conf,others
Cn1cc(C(=O)N/N=C/C2=C(N3CCOCC3)C(=C\c3ccccc3)/CC2)ccc1=O,.,.,.,.,.,/,/,/,/,/,/,
CC[n+]1c(/C=C/c2ccc(N(C)C)cc2)ccc2ccccc21,.,.,.,.,.,/,/,/,/,/,/,
CN1CCN(c2ccc([N+](=O)[O-])cc2/C=N/NC(=O)c2ccc(F)cc2)CC1,-6.02,.,.,.,.,-174.0%,.,-34.5%,.,.,.,
COc1cc(C(CCN2CCCC(C)C2)c2c(OC)cc(OC)c3c(-c4ccccc4)cc(=O)oc23)cc(OC)c1OC (stereo unspecified),-7.81,.,.,.,.,/,/,/,/,.,.,TRPC4 spec 2=44.0%;TRPC4 spec=-11.1%;HEK293 MPD ctr 2-1=.;HEK293 MPD ctr-1=.
C#CCn1cc(/C=N/Nc2nc3ccccc3[nH]2)c2ccccc21,-7.8,.,.,.,.,-190%,80%,-40%,91%,74%,.,
Cc1c(C)n(-c2ccccc2)c2ncnc(NCCCN(C)C)c12,.,.,.,.,.,/,/,/,/,/,/,
CN1CCN(c2nc3c(c(=O)n(C)c(=O)n3C)n2Cc2cccc3ccccc23)CC1,.,.,.,.,.,/,/,/,/,/,/,
Cc1cccc(C(=O)O)c1NC(=O)Cc1cccc2ccccc12,.,.,.,.,.,/,/,/,/,/,/,
COC(=O)[C@@]12CCCCN1[C@H](c1ccc(-c3cccc(Cl)c3)cc1)[C@H]1C(=O)N(C)C(=O)[C@H]12,.,.,.,.,.,/,/,/,/,/,/,
CC1CCN(Cc2c(C(=O)N/N=C/c3cc(Cl)ccc3O)nnn2-c2nonc2N)CC1,-5.5,.,.,.,.,.,.,.,.,.,.,
Cc1ccc(S(=O)(=O)Nc2ccccc2C(=O)N2CCCCC2C)c(C)c1NS(C)(=O)=O (stereo unspecified),.,.,.,.,.,/,/,/,/,/,/,

# Source: PubChem (Johns Hopkins Ion Channel Center)
